Results taken from ChEMBL document CHEMBL5058577, “EUbOPEN Chemogenomics Library 2 (Multiplex)” (2022).

Tested on: U2OS
Test: Multiplex assay against U2OS
Assay type: toxicity, cell-based
Settings: human
Procedure, shortened: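 Live cells carried four stains from seeding: Hoechst33342, BioTracker Green Microtubule Cytoskeleton Dye, MitoTracker Red and Annexin V Alexa Fluor 680. They were imaged on a CQ1 microscope at 37°C and 5% CO2 after compound addition. Using CellPathfinder machine-learning gating, cells were split into Hoechst high-intensity objects or normal cells, normal cells into healthy, pyknosed or fragmented nuclei, and pyknosed cells into mitotic or apoptotic; tubulin, mitochondrial-mass and membrane-permeability phenotypes are per cents of healthy-nucleus cells.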

[1] = 12 h, 1 µM, compound concentration 1 uM, replicate 1
[2] = 12 h, 1 µM, compound concentration 1 uM, replicate 2
[3] = 12 h, 10 µM, compound concentration 10 uM, replicate 1
[4] = 12 h, 10 µM, compound concentration 10 uM, replicate 2
[5] = 24 h, 1 µM, compound concentration 1 uM, replicate 1
[6] = 24 h, 1 µM, compound concentration 1 uM, replicate 2
[7] = 24 h, 10 µM, compound concentration 10 uM, replicate 1
[8] = 24 h, 10 µM, compound concentration 10 uM, replicate 2
[9] = 48 h, 1 µM, compound concentration 1 uM, replicate 1
[10] = 48 h, 1 µM, compound concentration 1 uM, replicate 2
[11] = 48 h, 10 µM, compound concentration 10 uM, replicate 1
[12] = 48 h, 10 µM, compound concentration 10 uM, replicate 2

In the case of `CN1CCN(c2cc(-c3ccccc3)nc(N)n2)CC1`, the “Population Apoptotic (%)” value [1] is reported as 80%, the “Population Fragmented Nuclei (%)” value [1] is reported as 32% and the “Population Healthy Nuclei (%)” value [1] is reported as 61%. The “Population Hoechst High Intensity Objects (%)” value [1] was 2%, the “Population Membrane Permeable-Phenotype (%)” value [1] was 5% and the “Population Mitochondria Different-Phenotype (%)” value [1] was 2%. The “Population Mitotic Cells (%)” value [1] was 20%, the “Population Normal (%)” value [1] was 97% and the “Population Pyknosed Nuclei (%)” value [1] was 6%. The “Population Tubulin-Different-Phenotype (%)” value [1] was 2%, the “Total Cell Count” value [1] was 235 and the “Population Apoptotic (%)” value [2] was 62%. The “Population Fragmented Nuclei (%)” value [2] was 17%, the “Population Healthy Nuclei (%)” value [2] was 76% and the “Population Hoechst High Intensity Objects (%)” value [2] was 1%. The “Population Membrane Permeable-Phenotype (%)” value [2] was 7%, the “Population Mitochondria Different-Phenotype (%)” value [2] was 5% and the “Population Mitotic Cells (%)” value [2] was 37%. For the same compound, the “Population Normal (%)” value [2] was 98%, the “Population Pyknosed Nuclei (%)” value [2] was 5% and the “Population Tubulin-Different-Phenotype (%)” value [2] was 11%. For the same compound, the “Total Cell Count” value [2] was 141, the “Population Apoptotic (%)” value [3] was 86% and the “Population Fragmented Nuclei (%)” value [3] was 30%. For the same compound, the “Population Healthy Nuclei (%)” value [3] was 63%, the “Population Hoechst High Intensity Objects (%)” value [3] was 0% and the “Population Membrane Permeable-Phenotype (%)” value [3] was 5%. The “Population Mitochondria Different-Phenotype (%)” value [3] was 3%, the “Population Mitotic Cells (%)” value [3] was 13% and the “Population Normal (%)” value [3] was 99%. For the same compound, the “Population Pyknosed Nuclei (%)” value [3] was 6%, the “Population Tubulin-Different-Phenotype (%)” value [3] was 3% and the “Total Cell Count” value [3] was 252. For the same compound, the “Population Apoptotic (%)” value [4] was 73%, the “Population Fragmented Nuclei (%)” value [4] was 8% and the “Population Healthy Nuclei (%)” value [4] was 80%. The “Population Hoechst High Intensity Objects (%)” value [4] was 1%, the “Population Membrane Permeable-Phenotype (%)” value [4] was 10% and the “Population Mitotic Cells (%)” value [4] was 26%. For the same compound, the “Population Normal (%)” value [4] was 98%, the “Population Pyknosed Nuclei (%)” value [4] was 10% and the “Population Tubulin-Different-Phenotype (%)” value [4] was 7%. The “Total Cell Count” value [4] was 139, the “Population Apoptotic (%)” value [5] was 86% and the “Population Fragmented Nuclei (%)” value [5] was 25%. The “Population Healthy Nuclei (%)” value [5] was 65%, the “Population Hoechst High Intensity Objects (%)” value [5] was 1% and the “Population Membrane Permeable-Phenotype (%)” value [5] was 7%. For the same compound, the “Population Mitochondria Different-Phenotype (%)” value [5] was 1%, the “Population Mitotic Cells (%)” value [5] was 13% and the “Population Normal (%)” value [5] was 98%. For the same compound, the “Population Pyknosed Nuclei (%)” value [5] was 8%, the “Population Tubulin-Different-Phenotype (%)” value [5] was 4% and the “Total Cell Count” value [5] was 278. For the same compound, the “Population Apoptotic (%)” value [6] was 80%, the “Population Fragmented Nuclei (%)” value [6] was 21% and the “Population Healthy Nuclei (%)” value [6] was 73%. The “Population Membrane Permeable-Phenotype (%)” value [6] was 6%, the “Population Mitotic Cells (%)” value [6] was 20% and the “Population Pyknosed Nuclei (%)” value [6] was 5%. For the same compound, the “Population Tubulin-Different-Phenotype (%)” value [6] was 9%, the “Total Cell Count” value [6] was 177 and the “Population Apoptotic (%)” value [7] was 100%. The “Population Fragmented Nuclei (%)” value [7] was 23%, the “Population Healthy Nuclei (%)” value [7] was 69% and the “Population Hoechst High Intensity Objects (%)” value [7] was 1%. The “Population Membrane Permeable-Phenotype (%)” value [7] was 9%, the “Population Mitochondria Different-Phenotype (%)” value [7] was 3% and the “Population Mitotic Cells (%)” value [7] was 0%. For the same compound, the “Population Normal (%)” value [7] was 98%, the “Population Pyknosed Nuclei (%)” value [7] was 6% and the “Population Tubulin-Different-Phenotype (%)” value [7] was 7%. For the same compound, the “Total Cell Count” value [7] was 287, the “Population Apoptotic (%)” value [8] was 81% and the “Population Fragmented Nuclei (%)” value [8] was 12%. For the same compound, the “Population Healthy Nuclei (%)” value [8] was 80%, the “Population Hoechst High Intensity Objects (%)” value [8] was 2% and the “Population Membrane Permeable-Phenotype (%)” value [8] was 4%. For the same compound, the “Population Mitochondria Different-Phenotype (%)” value [8] was 4%, the “Population Mitotic Cells (%)” value [8] was 18% and the “Population Normal (%)” value [8] was 97%. The “Population Tubulin-Different-Phenotype (%)” value [8] was 2%, the “Total Cell Count” value [8] was 166 and the “Population Apoptotic (%)” value [9] was 83%. For the same compound, the “Population Fragmented Nuclei (%)” value [9] was 21%, the “Population Healthy Nuclei (%)” value [9] was 69% and the “Population Hoechst High Intensity Objects (%)” value [9] was 2%. The “Population Membrane Permeable-Phenotype (%)” value [9] was 5%, the “Population Mitochondria Different-Phenotype (%)” value [9] was 1% and the “Population Mitotic Cells (%)” value [9] was 16%. The “Population Normal (%)” value [9] was 97%, the “Population Pyknosed Nuclei (%)” value [9] was 9% and the “Population Tubulin-Different-Phenotype (%)” value [9] was 2%. The “Total Cell Count” value [9] was 409, the “Population Apoptotic (%)” value [10] was 69% and the “Population Fragmented Nuclei (%)” value [10] was 19%. The “Population Healthy Nuclei (%)” value [10] was 75%, the “Population Hoechst High Intensity Objects (%)” value [10] was 3% and the “Population Mitochondria Different-Phenotype (%)” value [10] was 2%. For the same compound, the “Population Mitotic Cells (%)” value [10] was 30%, the “Population Normal (%)” value [10] was 96% and the “Population Pyknosed Nuclei (%)” value [10] was 5%. The “Population Tubulin-Different-Phenotype (%)” value [10] was 7%, the “Total Cell Count” value [10] was 267 and the “Population Apoptotic (%)” value [11] was 100%. The “Population Fragmented Nuclei (%)” value [11] was 19%, the “Population Healthy Nuclei (%)” value [11] was 71% and the “Population Hoechst High Intensity Objects (%)” value [11] was 1%. The “Population Membrane Permeable-Phenotype (%)” value [11] was 5%, the “Population Mitochondria Different-Phenotype (%)” value [11] was 3% and the “Population Mitotic Cells (%)” value [11] was 0%. The “Population Normal (%)” value [11] was 98%, the “Population Pyknosed Nuclei (%)” value [11] was 8% and the “Population Tubulin-Different-Phenotype (%)” value [11] was 6%. The “Total Cell Count” value [11] was 420, the “Population Apoptotic (%)” value [12] was 88% and the “Population Fragmented Nuclei (%)” value [12] was 11%. The “Population Healthy Nuclei (%)” value [12] was 78%, the “Population Membrane Permeable-Phenotype (%)” value [12] was 2% and the “Population Mitotic Cells (%)” value [12] was 12%. For the same compound, the “Population Pyknosed Nuclei (%)” value [12] was 10%, the “Population Tubulin-Different-Phenotype (%)” value [12] was 1% and the “Total Cell Count” value [12] was 254.
